Data set [1] has as its system HUVEC. In words: Antiangiogenic activity in HUVEC assessed as inhibition of VEGF-induced capillary tube formation after 8 hrs by matrigel based inverted microscopic analysis. Format: functional, cell-based. To be noted: Homo sapiens. The method in brief: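 HUVECs treated with compound with or without VEGF (50 ng/mL) for 8 h. Intact tubes counted under a microscope, and IC50 calculated against control. Value is the mean IC50 from triplicate experiments.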

Data set [2] has as its system HUVEC. In words: Growth inhibition of HUVEC after 24 hrs in presence of VEGF by MTT assay. To be noted: Homo sapiens. Format: cell-based. A digest of the protocol:
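HUVECs exposed to compound in the presence of VEGF (50 ng/mL) for 24 h, with growth read by MTT assay. Value is the mean IC50 from triplicate experiments.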
(Tetrazolium assays rely on reduction of a dye to a coloured formazan, in cell work by metabolically active cells.)

Data set [3] can be described thus: Stability in human plasma assessed as parent compound remaining at 10 uM after 30 mins by LC-MS/MS analysis. Format: ADME, cell-free. To be noted: read-out: Stability. The method in brief: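 Parent compound remaining after 30 min incubation in human plasma.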
Data set [4] in a line: Apparent permeability from apical to basolateral side in MDCK cells at 10 uM by LC-MS/MS analysis. The conditions noted are these: dog. It counts as ADME, cell-based, Canis lupus familiaris. A digest of the protocol:
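Apparent permeability coefficient (Papp, A-B) measured across MDCK cell monolayers.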

Data set [5] has as its target Vascular endothelial growth factor receptor 2 (Homo sapiens) (UniProt P35968). In words: Inhibition of VEGFR2 in HUVEC assessed as decrease in VEGF-induced PI3K phosphorylation at Tyr458 residues pretreated for 30 mins followed by VEGF stimulation for 20 mins by Western blot analysis. Format: cell-based. The method in brief: (§1)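 HUVECs pretreated with various compound concentrations for 30 min, then stimulated with VEGF (50 ng/mL) for 20 min. Phosphoproteins detected by immunoblot, with β-actin as loading control.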
For orientation: Immunoblotting shows a protein as a band on a membrane.

A short description of data set [6]: Metabolic stability in human liver microsomes assessed as parent compound remaining at 1 uM preincubated for 5 mins followed by NADPH addition measured after 30 mins by LC-MS/MS analysis. Format: ADME, microsome. To be noted: read-out: Stability. The method in brief:
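Parent compound remaining after 30 min incubation with human liver microsomes.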
For orientation: Microsomes from liver hold many membrane-bound enzymes, among them those of drug oxidation.

For data set [7], the system named is HUVEC. In words: Inhibition of integrin in HUVEC assessed as decrease in VEGF-induced SRC/FAK phosphorylation pretreated for 30 mins followed by VEGF stimulation for 20 mins by Western blot analysis. To be noted: Homo sapiens. Format: cell-based. The method in brief: as §1
For data set [8], the target named is Vascular endothelial growth factor receptor 2 (Homo sapiens) (UniProt P35968). In words: Inhibition of VEGFR2 in HUVEC assessed as decrease in VEGF-induced AKT phosphorylation at […] residues pretreated for 30 mins followed by VEGF stimulation for 20 mins by Western blot analysis. Format: cell-based. The method in brief:
as §1

The target in data set [9] is T1, Protein kinase C iota type (Homo sapiens) (UniProt P41743).
T1 sequence (whole entry): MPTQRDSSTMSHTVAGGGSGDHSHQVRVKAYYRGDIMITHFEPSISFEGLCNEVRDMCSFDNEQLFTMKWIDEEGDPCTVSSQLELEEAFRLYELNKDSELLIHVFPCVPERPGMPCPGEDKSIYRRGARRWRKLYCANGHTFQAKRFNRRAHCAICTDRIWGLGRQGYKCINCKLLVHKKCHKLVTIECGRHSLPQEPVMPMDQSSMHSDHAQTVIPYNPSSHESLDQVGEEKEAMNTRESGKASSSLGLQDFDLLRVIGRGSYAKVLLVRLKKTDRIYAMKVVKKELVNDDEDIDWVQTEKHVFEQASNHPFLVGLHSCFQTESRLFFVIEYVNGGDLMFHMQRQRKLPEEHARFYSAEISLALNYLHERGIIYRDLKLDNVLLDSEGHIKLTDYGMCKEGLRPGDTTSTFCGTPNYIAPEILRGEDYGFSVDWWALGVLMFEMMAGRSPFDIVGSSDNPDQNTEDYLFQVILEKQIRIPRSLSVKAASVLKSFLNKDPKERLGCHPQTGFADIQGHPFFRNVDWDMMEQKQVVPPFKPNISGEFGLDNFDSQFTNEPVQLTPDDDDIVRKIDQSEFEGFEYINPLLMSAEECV
In words: Inhibition of human wild type partial length PRKCI (H215 to V587 residues) expressed in mammalian expression system at 10 uM by Kinomescan method relative to control. The method in brief:
(§2)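 Compound tested at 10 μM in a KINOMEscan binding panel of 30 kinases. Activity taken from binding between each kinase and its corresponding ligand.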

Data set [10] addresses Vascular endothelial growth factor receptor 2 (Homo sapiens) (UniProt P35968). In words: Inhibition of VEGF-induced VEGFR2 phosphorylation at Tyr1175 residues in HUVEC pretreated for 30 mins followed by VEGF stimulation for 20 mins by Western blot analysis. It counts as cell-based. A digest of the protocol: as §1
Data set [11] concerns the target Dual specificity mitogen-activated protein kinase kinase 1 (Homo sapiens) (UniProt Q02750). In words: Inhibition of human wild type partial length MEK1 (M1 to V393 residues) expressed in mammalian expression system at 10 uM by Kinomescan method relative to control. The method in brief: as §2
For data set [12], the target named is Vascular endothelial growth factor receptor 2 (Homo sapiens) (UniProt P35968). In words: Inhibition of VEGFR2 in HUVEC assessed as decrease in VEGF-induced SRC phosphorylation pretreated for 30 mins followed by VEGF stimulation for 20 mins by Western blot analysis. It counts as cell-based. A digest of the protocol:
as §1

Data set [13] shares this target. In words: Inhibition of VEGFR2 in HUVEC assessed as decrease in VEGF-induced AKT phosphorylation at Thr308 residues pretreated for 30 mins followed by VEGF stimulation for 20 mins by Western blot analysis. It counts as cell-based. The method in brief: as §1
The target of data set [14] is Casein kinase I isoform alpha (Homo sapiens) (UniProt P48729). In words: Inhibition of human wild type partial length CSNK1A1 (M1 to L301 residues) expressed in mammalian expression system at 10 uM by Kinomescan method relative to control. A digest of the protocol:
as §2

In data set [15] the target is Vascular endothelial growth factor receptor 2 (Homo sapiens) (UniProt P35968). In words: Inhibition of VEGFR2 in HUVEC assessed as decrease in VEGF-induced eNOS phosphorylation at Ser1177 residues pretreated for 30 mins followed by VEGF stimulation for 20 mins by Western blot analysis. Format: cell-based. A digest of the protocol:
as §1

The target is the same in data set [16]. In words: Inhibition of VEGFR2 in HUVEC assessed as decrease in VEGF-induced FAK phosphorylation at Tyr397 residues pretreated for 30 mins followed by VEGF stimulation for 20 mins by Western blot analysis. It counts as cell-based. A digest of the protocol:
as §1

The species entered for data set [17] is Danio rerio. In words: Antiangiogenic activity in transgenic zebrafish flk:EGFP embryo model of DR-mimic hyaloid vessels in larval eye lenses assessed as inhibition of high glucose induced increase in hyaloid vessel diameter pretreated with glucose 3 days post fertilization for 3 days followed by compound addition measured 6 days post fertilization by fluorescence microscopy. It counts as functional, organism-based. A digest of the protocol:
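Transgenic flk:EGFP zebrafish embryos at 3 dpf exposed to 130 mM glucose for 3 days to induce DR-mimic hyaloid vessels, with compound at varying concentrations. Hyaloid vessel diameter measured near the optic disc in isolated eye lenses; primary branch number compared with high-glucose controls. ANOVA with Tukey's test, n = 3.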

Data set [18] has as its system HUVEC. In words: Antimigratory activity in HUVEC after 24 hrs by inverted phase contrast light microscopic analysis. It counts as functional, cell-based. The conditions noted are these: Homo sapiens. A digest of the protocol: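 Migrated HUVECs counted and compared with VEGF-treated control groups. Statistics by ANOVA with Tukey's test, n = 3.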
Data set [19] is filed under the species Danio rerio. In words: Toxicity in transgenic zebrafish flk:EGFP embryo model of DR-mimic hyaloid vessels in larval eye lenses measured 6 days post fertilization. The conditions noted are these: in vivo, 144 h. It counts as organism-based.

Active and inactive are the calls of the source. The calls are words filed in the database; no cut-off is given here.

The IC50 is the concentration needed to halve the response being measured. As a reminder, the Papp A→B is the apparent permeability from the apical to the basolateral side of a cell layer. As usually defined, the inhibition is the share of the control response that was lost under treatment.

Vascular endothelial growth factor receptor 2 (Homo sapiens), sequence (P35968 whole entry, the tested form may be a part): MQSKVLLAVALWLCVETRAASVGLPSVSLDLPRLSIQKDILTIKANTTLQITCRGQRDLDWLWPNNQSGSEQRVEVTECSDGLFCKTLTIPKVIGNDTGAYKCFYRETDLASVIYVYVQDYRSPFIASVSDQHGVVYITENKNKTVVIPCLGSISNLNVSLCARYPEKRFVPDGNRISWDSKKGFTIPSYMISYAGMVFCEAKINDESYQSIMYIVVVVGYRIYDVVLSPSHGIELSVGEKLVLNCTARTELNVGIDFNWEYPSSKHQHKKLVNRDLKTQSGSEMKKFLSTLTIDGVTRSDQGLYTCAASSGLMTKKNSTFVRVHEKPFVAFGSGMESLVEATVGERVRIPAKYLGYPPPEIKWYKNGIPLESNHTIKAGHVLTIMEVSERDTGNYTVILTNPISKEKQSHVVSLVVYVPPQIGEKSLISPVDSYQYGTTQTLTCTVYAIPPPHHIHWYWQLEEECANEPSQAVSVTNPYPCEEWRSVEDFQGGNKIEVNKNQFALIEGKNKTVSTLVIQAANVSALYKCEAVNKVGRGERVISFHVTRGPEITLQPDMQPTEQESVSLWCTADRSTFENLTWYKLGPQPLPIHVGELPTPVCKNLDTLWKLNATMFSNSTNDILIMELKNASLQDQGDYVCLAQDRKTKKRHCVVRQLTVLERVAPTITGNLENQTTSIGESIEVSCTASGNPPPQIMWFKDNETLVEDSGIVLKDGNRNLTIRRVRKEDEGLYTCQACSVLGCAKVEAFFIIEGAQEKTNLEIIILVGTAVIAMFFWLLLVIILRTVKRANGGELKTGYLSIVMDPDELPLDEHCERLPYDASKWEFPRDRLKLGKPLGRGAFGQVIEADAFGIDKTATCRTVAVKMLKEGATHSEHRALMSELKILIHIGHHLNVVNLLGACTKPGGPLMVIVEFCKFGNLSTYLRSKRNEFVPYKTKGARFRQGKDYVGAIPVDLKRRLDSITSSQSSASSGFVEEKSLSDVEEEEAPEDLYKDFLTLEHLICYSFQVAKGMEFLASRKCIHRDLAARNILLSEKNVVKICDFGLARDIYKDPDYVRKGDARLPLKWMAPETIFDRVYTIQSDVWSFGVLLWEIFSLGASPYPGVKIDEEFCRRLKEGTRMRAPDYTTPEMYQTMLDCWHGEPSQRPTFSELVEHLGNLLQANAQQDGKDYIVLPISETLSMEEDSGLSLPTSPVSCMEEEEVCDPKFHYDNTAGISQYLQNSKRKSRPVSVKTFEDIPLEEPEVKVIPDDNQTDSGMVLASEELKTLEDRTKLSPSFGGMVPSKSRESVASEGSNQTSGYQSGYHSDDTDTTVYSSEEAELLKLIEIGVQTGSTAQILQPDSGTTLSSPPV
Dual specificity mitogen-activated protein kinase kinase 1 (Homo sapiens), sequence (Q02750 whole entry, the tested form may be a part): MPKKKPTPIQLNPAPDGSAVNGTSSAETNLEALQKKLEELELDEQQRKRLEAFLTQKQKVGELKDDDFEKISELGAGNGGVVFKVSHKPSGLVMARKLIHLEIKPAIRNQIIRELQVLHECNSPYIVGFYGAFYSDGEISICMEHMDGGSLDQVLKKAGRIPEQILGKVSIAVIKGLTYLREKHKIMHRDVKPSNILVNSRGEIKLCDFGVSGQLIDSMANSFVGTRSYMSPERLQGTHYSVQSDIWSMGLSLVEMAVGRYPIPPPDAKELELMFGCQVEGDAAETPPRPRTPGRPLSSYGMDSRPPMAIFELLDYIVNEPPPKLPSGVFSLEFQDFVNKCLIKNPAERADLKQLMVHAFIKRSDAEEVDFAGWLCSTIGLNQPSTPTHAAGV
Casein kinase I isoform alpha (Homo sapiens), sequence (P48729 2-337 limits assumed): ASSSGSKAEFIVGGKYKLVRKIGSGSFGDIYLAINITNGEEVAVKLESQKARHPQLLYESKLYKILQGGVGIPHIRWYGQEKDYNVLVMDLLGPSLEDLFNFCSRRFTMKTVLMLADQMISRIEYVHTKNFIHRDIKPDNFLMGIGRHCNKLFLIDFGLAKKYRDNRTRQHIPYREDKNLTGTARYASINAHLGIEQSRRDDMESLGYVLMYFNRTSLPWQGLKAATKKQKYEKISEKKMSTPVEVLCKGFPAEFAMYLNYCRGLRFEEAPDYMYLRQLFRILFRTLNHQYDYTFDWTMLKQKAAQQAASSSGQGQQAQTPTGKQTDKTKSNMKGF

In the case of `CCc1ccc2nc(C(c3ccc(OC)c(OC)c3)n3cc(CCN4CCCC4)nn3)sc2c1` (configuration not stated), the IC50 was 2.84 µM with HUVEC [1] and 70.3 µM with HUVEC [2].

Take `CCc1ccc2nc(C(c3ccc(OC)c(OC)c3)n3cc(CCN(C)C)nn3)sc2c1` (configuration not stated): the values for the IC50 in the data set on HUVEC [1] and with HUVEC [2] were 8.27 µM and 93.5 µM, respectively.

Regarding `CCc1ccc2cc(C(c3ccc(O)c(O)c3)n3cc(CCN(C)C)nn3)oc2c1` (configuration not stated), the IC50 with HUVEC [1] turned out to be 6.1 µM; in the data set on HUVEC [2] it was 22 µM.

Take `CCc1ccc2nc(C(c3ccc(O)c(O)c3)n3cc(CCN(C)C)nn3)sc2c1` (configuration not stated): the IC50 in the data set on HUVEC [1] stood at 3.04 µM; in the data set with HUVEC [2] it was 37.3 µM.

On to `CCCNCCc1cn(C(c2ccc(OC)c(OC)c2)c2nc3ccc(CC)cc3s2)nn1` (configuration not stated), for which the IC50 in the data set on HUVEC [1] is 1.39 µM; in the data set on HUVEC [2] it was 38.6 µM.

On to `CCN(CC)CCNC(=O)c1c(C)[nH]c(/C=C2\C(=O)Nc3ccc(F)cc32)c1C` [SUNITINIB], for which the figures for the IC50 in the data set with HUVEC [1] and in the data set with HUVEC [2] were 0.546 µM and 9.92 µM, respectively.

On to `CCc1ccc2nc(C(c3ccc(O)c(O)c3)n3cc(CCN(C)C)nn3)oc2c1` (configuration not stated), for which the IC50 in the data set on HUVEC [1] is over 20 µM; in the data set with HUVEC [2], over 100 µM.

Consider `CCc1ccc2c(c1)OC(C(c1ccc(O)c(O)c1)n1cc(CCN(C)C)nn1)O2` (configuration not stated), for which the figures for the IC50 in the data set on HUVEC [1] and in the data set on HUVEC [2] were 28 µM and 95.9 µM, respectively.

With `CN(C)CCc1cn(C(c2ccc(O)c(O)c2)C2Oc3ccc(/C=C/OS(=O)(=O)O)cc3O2)cn1` (configuration not stated), the IC50 in the data set on HUVEC [1] is 42.8 µM; in the data set with HUVEC [2], over 100 µM.

On to `CCc1ccc2nc(C(c3ccc(OC)c(OC)c3)n3cc(CCN4CCCCC4)nn3)sc2c1` (configuration not stated), for which the remaining at 0.5 h, 10 µM in data set [3] amounted to 95%. Besides, in data set [4], the Papp A→B at 10 µM came out at 11 ×10⁻⁶ cm/s. Further, the inhibition result (in [5]; in the data set on HUVEC [7]; in data set [8]; in [10]; in data set [12]; in [13]) was “Active” in each case. In addition, the inhibition result in data set [15] and in data set [16] was “Active” throughout. Moreover, the remaining at 0.5 h, 1 µM in [6] was determined as 31%. Further, the IC50 came to 0.631 µM with HUVEC [1] and 47.5 µM with HUVEC [2]. Further, the inhibition result was “Dose-dependent effect” in the data set with HUVEC [1]; over 40% in [9]; over 40% in data set [11]; over 40% in data set [14]; “Dose-dependent effect” in the data set listed under Danio rerio [17]. Further, the Activity entry with HUVEC [18] is “Dose-dependent effect”; in the data set filed under Danio rerio [19] it was “Non-Toxic”.

Consider `CCc1ccc2nc(C(c3ccc(OC)c(OC)c3)n3cc(CCNC4CCCC4)nn3)sc2c1` (configuration not stated), for which the values for the IC50 in the data set on HUVEC [1] and in the data set with HUVEC [2] were 1.02 µM and 19.4 µM, respectively.

In the case of `CCc1ccc2nc(C(c3ccc(OC)c(OC)c3)n3cc(CCN4CCOCC4)nn3)sc2c1` (configuration not stated), the IC50 was 3.93 µM with HUVEC [1] and over 100 µM in the data set on HUVEC [2].

These data come from ChEMBL document CHEMBL4130527, “New Scaffold for Angiogenesis Inhibitors Discovered by Targeted Chemical Transformations of Wondonin Natural Products” (ACS Med Chem Lett, 2017).
